# Rows were chosen to be rich in hits. Some 3.1% of all compounds tested hit in one or more screens of this group.
# Env fusion inh = inhibitors of HIV Env-mediated cell fusion; AID 651610; inhibition, % at 12.3 µM; hit rate 1.1% among 360,000; HeLa-JRFL Env/CEM21 cell fusion, luciferase;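 active = mean replicate inhibition score of at least 50 and every replicate individually at or above 50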;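 note: 0% = plate neutral controls and 100% = maraviroc near 300 nM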
# EWS-Fli block = EWS/Fli transcriptional activity inhibition; inhibition, % at 12.6 µM; AID 651661; hit rate 0.67% among 350,000; A673 NR0B1-luciferase reporter, viability-normalised;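 active = mean inhibition of at least 50% after viability correction, with every replicate also passing that limit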;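 note: firefly luciferase signal divided by Alamar Blue viability fluorescence both relative to DMSO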
# FGF22 binding = FGF22 (human) thermal shift binding; Q9HCT0; recombinant FGF22 thermal shift, SYPRO orange fluorescence; percent of sucrose octasulfate shift, DMSO zero; activity (Tm shift, normalised), % at 9.99 µM; hit rate 1.5% among 340,000;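 active = mean Tm shift, scaled 0 neutral to 100 positive control, at about 1.3% or above, every replicate too, limit read from the data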
# Target sequence (Q9HCT0 whole entry, looked up): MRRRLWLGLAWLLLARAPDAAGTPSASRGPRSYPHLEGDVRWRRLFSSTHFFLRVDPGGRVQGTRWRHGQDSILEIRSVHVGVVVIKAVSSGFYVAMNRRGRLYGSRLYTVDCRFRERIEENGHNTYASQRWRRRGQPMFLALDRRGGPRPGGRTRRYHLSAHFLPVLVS
# FN deposit inh = fibronectin deposition inhibition. AH1F fibroblasts, Alexa488-fibronectin deposition fluorescence, overnight. inhibition, % at 12.6 µM. hit rate 0.086% among 350,000;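 active = mean inhibition across replicates of 30% or more, regardless of how many single replicates reach that level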;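 note: positive control wells lacked labelled fibronectin entirely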
#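 test system = AH1F fibroblasts assembling fluorescent fibronectin matrix | quantity = 10000 AH1F cells per well | buffer or medium = DMEM plus 2% serum, read in PBS | doses = single dose, pinned | incubation = 1 h cell attachment, overnight exposure to compound and label | detection = fluorescence at 485 nm excitation, 525 nm emission | read-out basis = inhibition from reduced deposited-fibronectin fluorescence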
# PAX8 reporter = lowers PAX8-driven luciferase in RMG-I cells | hit rate 1.2% among 360,000 | inhibition, % at 12.6 µM | AID 652154 | RMG-I TPO-luciferase reporter, SteadyGlo, 24 h;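 active = mean replicate inhibition at least 60% with every replicate also reaching 60%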;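 note: luciferase light reporting Pax8 driven TPO promoter activity; plate controls were median of neutral control wells for no effect and mitoxantrone controls for full effect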
# PGC1a acetyl inh = lowers PGC1a acetylation signal in U2OS cells. AID 651687. AlphaScreen anti-acetyl-lysine; with virally co-expressed GCN5 acetyltransferase. inhibition, % at 15.6 µM. hit rate 0.17% among 350,000;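 active = every replicate shows inhibition of at least 40%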;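 note: 0% = neutral control wells and 100% = positive control wells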
# * marks the source's active call; other numbers are inactive results; . = not tested or not shown; ! = not confirmed by another sample; [ ] = remark or other dose.
SMILES,Env fusion inh,EWS-Fli block,FGF22 binding,FN deposit inh,PAX8 reporter,PGC1a acetyl inh
CCOc1ccccc1C1C2=C(COC2=O)Nc2cc3c(cc21)OCO3 (stereo unspecified),-129,47,41,5,88*,.
CCCCNC(=O)O[C@H]1C[C@@H]2CCN3C(=O)CCC[C@H]([C@H]1Cc1ccccc1)[C@H]23,56*,-1,0,-4,-8,.
CO[C@@H]1CN(C)C(=O)c2ccc(NC(=O)C3CC3)cc2OC[C@@H](C)N(Cc2cccnc2)C[C@@H]1C,.,-3,0,2,6,-2
N#C[C@H]1[C@@H](c2ccc(C#CC3CCCCC3)cc2)[C@@H](CO)N1C(=O)Cc1ccccn1,3[16.7 µM],-16,0,.,61*,-6
O=C(Cc1ccccc1)N1CC(=O)N2[C@H](CO)[C@@H](c3ccc(C4=CCCC4)cc3)[C@@H]2C1,.,.,.,.,.,4
C[C@@H]1CN([C@H](C)CO)C(=O)c2c(c3ccccc3n2C)-c2ccccc2CO[C@@H]1CN(C)C(=O)Nc1cccc(F)c1,.,1,0,-6,.,-28
CN1c2ccc(Br)cc2[C@H]2[C@H](CCN2C(=O)C2CCCC2)[C@@H]1CO,.,-7,.,0,.,-4
Cc1onc(C(=O)NN)c1C(=O)Nc1ncc(C(F)(F)F)cc1Cl,-9,2,43*,1,-12,-2
C[C@@H]1CN([C@@H](C)CO)C(=O)Cc2cc(NC(=O)CCCCCC(=O)Nc3ccccc3N)ccc2O[C@H]1CN(C)Cc1ccncc1,-10[16.7 µM],-5,0,.,2,5
CCCCCCCCCCCCCCCC[n+]1ccc(/C=N/O)cc1,89*,21,0,.,94*,.
O=C(N[C@@H]1CC[C@@H](CCn2cc(-c3ccccn3)nn2)O[C@@H]1CO)c1cccnc1,16[16.7 µM],4,0,.,-23,-3
CC(c1ccco1)N(C(=O)C12CC3(C)CC(C)(CC(C)(C3)C1)C2)c1ccccn1 (stereo unspecified),76*,.,.,-10,.,7
O=C(Nc1ccc(CN2CCOCC2)cc1)c1ccc(-c2cccc(Cl)c2)o1,77*,.,.,-3,.,1
C[C@@H]1CN([C@@H](C)CO)C(=O)Cc2cc(NC(=O)NC3CCCCC3)ccc2O[C@@H]1CN(C)S(=O)(=O)c1ccc(Cl)cc1,60*[16.7 µM],20,0,.,19,-39
C[C@@H]1CCCCO[C@@H](CN(C)C(=O)Nc2ccc(C(F)(F)F)cc2)[C@@H](C)CN([C@H](C)CO)C(=O)c2cc(NC(=O)c3ccccc3)ccc2O1,10[16.7 µM],-11,0,.,9,.
C[C@@H]1CN([C@@H](C)CO)C(=O)Cc2cc(NS(=O)(=O)c3ccccc3)ccc2O[C@H]1CN(C)S(=O)(=O)c1ccccc1,-3[16.7 µM],3,0,.,-15,-4
Cc1cc(=O)c2ccccc2n1Cc1ccccc1,3,23,44*,-8,-6,.
CC1CC(C)CN(CC(=O)c2cccs2)C1 (stereo unspecified),-9,14,0,-4,9,2
C#CCN(C[C@@H]1[C@@H](OC(=O)NC2CCCC2)[C@@H](OC(=O)NC2CCCC2)Cn2c(=O)ccc(=O)n21)S(=O)(=O)c1ccc(C)cc1,33,68*,0,-13,96*,-111
CCOC(=O)c1nc(NCc2ccccc2)c2ccccc2n1,7,-5,44*,4,-5,.
O=C(Cc1c[nH]c2ccccc12)N1CCN(S(=O)(=O)c2ccc(F)cc2)CC1,10,13,0,-4,15,7
C[C@@H]1CCCCO[C@H](CN(C)S(=O)(=O)c2ccc(Cl)cc2)[C@H](C)CN([C@H](C)CO)C(=O)c2cc(N(C)C)ccc2O1,23[16.7 µM],9,-1,.,68*,-13
O=C(NCCc1ccccc1)c1ccc2c(c1)OCO2,17,73*,0,2,54,.
CN1c2ccc(-c3cccc(F)c3)cc2[C@@H]2[C@@H](CCN2C(=O)c2ccncc2)[C@@H]1CO,.,0,.,-5,-10,12
